Here are results for two compounds from ChEMBL document CHEMBL1156008, “Synthesis of novel isoluminol probes and their use in rapid bacterial assays” (Bioorg Med Chem Lett, 2009).

The test system of experiment [1] is Lactococcus lactis. Kind of experiment: Binding affinity to Lactococcus lactis subsp. lactis C2 ATCC 11454 membrane surface by fluorescence assay. The format is functional. In outline: (§1)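 L. lactis C2 grown 18 h at 27 °C in M17 (4% v/v inoculum). 200 µl culture, in triplicate, pelleted (9000g, 2 °C, 10 min); supernatant background subtracted. Pellet resuspended in peptide-isoluminol probe (DMF, diluted in pH 6.4 phosphate buffer, 0.01 M, 0.1 ionic strength) for 10 min at 27 °C. Fluorescence read at ex 360/em 430 nm, then repeated centrifugation/buffer washes; fraction retained calculated.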

The test system of experiment [2] is Lactococcus lactis. The experiment in a line: Binding affinity to Lactococcus lactis subsp. lactis C2 ATCC 11454 membrane surface measured after second washout with buffer by fluorescence assay. The class given is functional. The essentials:
as §1

In experiment [3] the test system is Salmonella typhimurium. The experiment in a line: Binding affinity to Salmonella Typhimurium ATCC 14028 membrane surface measured after fourth washout with buffer by fluorescence assay. The format is functional, organism-based. The conditions noted are these: Salmonella enterica subsp. enterica serovar Typhimurium. In outline: (§2)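 Cell pellets were exposed to peptide-isoluminol probe in pH 6.4 phosphate buffer (0.01 M, 0.1 ionic strength). Probe remaining on cells was then tracked through repeated buffer wash cycles by fluorescence at ex 360/em 430 nm.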

Experiment [4] relates to Escherichia coli. The experiment in a line: Binding affinity to Escherichia coli ATCC 47076 membrane surface measured after fourth washout with buffer by fluorescence assay. The format is functional, organism-based. In outline:
as §2

For experiment [5], the system named is Lactococcus lactis. The experiment in a line: Binding affinity to Lactococcus lactis subsp. lactis C2 ATCC 11454 membrane surface measured after first washout with buffer by fluorescence assay. The class given is functional. In outline: as §1
Experiment [6] has as its system Escherichia coli. Kind of experiment: Binding affinity to Escherichia coli ATCC 47076 membrane surface measured after second washout with buffer by fluorescence assay. The class given is functional, organism-based. The essentials:
as §2

Experiment [7] has as its system Escherichia coli. Kind of experiment: Binding affinity to Escherichia coli ATCC 47076 membrane surface by fluorescence assay. The class given is functional, organism-based. In outline: as §2
Experiment [8] relates to Staphylococcus aureus. Kind of experiment: Binding affinity to Staphylococcus aureus ATCC 25923 membrane surface measured after second washout with buffer by fluorescence assay. The class given is functional, organism-based. In outline:
as §2

The subject of experiment [9] is Staphylococcus aureus. The experiment in a line: Binding affinity to Staphylococcus aureus ATCC 25923 membrane surface by fluorescence assay. The format is functional, organism-based. In outline:
as §2

Experiment [10] relates to Salmonella typhimurium. The experiment in a line: Binding affinity to Salmonella Typhimurium ATCC 14028 membrane surface measured after second washout with buffer by fluorescence assay. The format is functional, organism-based. The conditions noted are these: Salmonella enterica subsp. enterica serovar Typhimurium. In outline:
as §2

The test system of experiment [11] is Salmonella typhimurium. Kind of experiment: Binding affinity to Salmonella Typhimurium ATCC 14028 membrane surface by fluorescence assay. The class given is functional, organism-based. The conditions noted are these: Salmonella enterica subsp. enterica serovar Typhimurium. In outline: as §2

Each structure is given as a SMILES string. Activity calls are given as the source filed them. The calls are words filed in the database; no cut-off is given here.

As to `CCN(CCCCCCNC(=O)COCC(=O)N[C@@H](CCCCN)C(=O)N[C@@H](CCCCN)C(=O)N[C@@H](CCCCN)C(=O)O)c1ccc2c(=O)[nH][nH]c(=O)c2c1`, the Activity stood at 34% with Lactococcus lactis [1], 10% in the experiment on Lactococcus lactis [2] and 23% in the experiment with Lactococcus lactis [5]. In addition, the result with Salmonella typhimurium [3] and in the experiment on Escherichia coli [4] was Active.

In the case of `CCN(CCCCCCNC(=O)COCC(=O)NC(CCC(=O)O)C(=O)NC(CCC(=O)O)C(=O)O)c1ccc2c(=O)[nH][nH]c(=O)c2c1` (centres undefined), the Activity in the experiment with Lactococcus lactis [1], in the experiment with Escherichia coli [7], in the experiment on Staphylococcus aureus [9] and in the experiment with Salmonella typhimurium [11] was 15% each time. Also, the result in the experiment on Escherichia coli [6], in the experiment on Lactococcus lactis [2], in the experiment with Staphylococcus aureus [8], in the experiment on Salmonella typhimurium [10] and in the experiment with Lactococcus lactis [5] was Active.
